Data on 10 compounds can be found in ChEMBL document CHEMBL2093137, “WHO-TDR NTD Screening”.

In brackets after ≈: the same amount, converted by molar mass.

One data set relates to Leishmania infantum. Put plainly: WHO-TDR: Leishmaniasis. The data set is classed as functional, organism-based, Mus musculus. Conditions: Macrophage. The method, boiled down: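 Intracellular amastigotes of Leishmania infantum MHOM/MA(BE)/67, hosted in murine peritoneal macrophages, were exposed to compounds from a 10,000-member diverse library supplied by Life Chemicals. The library had been filtered for drug-likeness and reactive groups. The reported IC50 expresses antiparasitic potency.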

Another data set deals with Onchocerca ochengi. Put plainly: WHO-TDR: Onchocerciasis. The arrangement: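 at 12.5 µM on microfilariae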. The data set is classed as functional. Put shortly:
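Whole-organism screen of a 10,000-compound diverse library from Life Chemicals, filtered for drug-likeness and reactive groups, against microfilariae of Onchocerca ochengi or Onchocerca lienalis, used as animal-pathogen stand-ins for the human parasite. The assay followed previously published standard procedures, with reference drugs as positive controls. Activity is reported as percent inhibition and as IC50.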

Another data set has as its system Schistosoma mansoni. As to the kind of experiment: WHO-TDR: Schistosomiasis. The data set is classed as functional. The arrangement: concentration or dose not given beside the values. The method, boiled down:
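Whole-organism screen of a 10,000-compound diverse library from Life Chemicals, filtered for drug-likeness and reactive groups, against larval and/or adult worms of Schistosoma mansoni Puerto Rican strain. The assay followed previously published standard procedures, with a reference drug as positive control. Activity is reported as percent inhibition and as IC50.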

The test system of a further data set is Trypanosoma cruzi. As to the kind of experiment: WHO-TDR: Chagas disease. The data set is classed as functional, organism-based, Homo sapiens. The settings on record: MRC5. The method, boiled down: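 Intracellular amastigotes of the Trypanosoma cruzi Tulahuen CL2 beta-galactosidase strain, grown in MRC-5SV2 human lung fibroblast host cells, were tested in a whole-organism screen. The compounds came from a 10,000-member diverse Life Chemicals library that had been filtered for drug-likeness and reactive groups. Previously published standard procedures were followed, with a reference drug as positive control, and potency is reported as IC50.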

For data set [1], the system named is Trypanosoma brucei brucei. Put plainly: WHO-TDR: Human African Trypanosomiasis (HAT). The data set is classed as functional, organism-based. The settings on record: Squib-427. Put shortly:
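In this whole-organism screen, the target was the bloodstream form of Trypanosoma brucei, strain Squib 427. A diverse set of 10,000 compounds from Life Chemicals, previously filtered for drug-likeness and reactive groups, was assayed by standard published procedures using reference drugs as positive controls. Each value is an IC50 for antiparasitic potency.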

In another data set the test system is Brugia malayi. Put plainly: WHO-TDR: Lymphatic Filariasis. The arrangement: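 tested at 10 µM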. The data set is classed as functional. Put shortly: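 Whole-organism screen of a 10,000-compound diverse library from Life Chemicals, filtered for drug-likeness and reactive groups, against Brugia malayi microfilariae. The assay followed previously published standard procedures, with reference drugs as positive controls. Activity is reported as percent inhibition and as IC50.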

For another data set, the system named is Plasmodium falciparum K1. As to the kind of experiment: WHO-TDR: Malaria. The data set is classed as functional, organism-based, Homo sapiens. Conditions: Erythrocyte. Put shortly:
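Previously published standard procedures, including a reference drug as positive control, were used to screen whole Plasmodium falciparum K1 parasites inside human red blood cells. IC50 is the measure of antiplasmodial potency. The compounds were a 10,000-member diverse Life Chemicals library.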

Data set [2] can be described thus: WHO-TDR: Cytotoxicity. The data set is classed as toxicity, cell-based. Conditions: human, MRC5 cells.

As a reminder, the IC50 is the concentration at which inhibition is half-maximal. In general, % Inhibition refers to the share of the control response that was lost under treatment. `O=C(c1ccco1)N(CCCn1ccnc1)c1nc2c(F)cc(F)cc2s1`: the IC50 in the data set on Leishmania infantum is greater than 12.7 µg/mL; in the data set with Trypanosoma cruzi it was 3.97 µg/mL (≈ 10.2 µM); in data set [1], 4.08 µg/mL (≈ 10.5 µM); in the data set with Plasmodium falciparum K1, 0.533 µg/mL (≈ 1.37 µM); in data set [2] it was 7.77 µg/mL (≈ 20 µM). Further, the figures for the “% Inhibition” value with Onchocerca ochengi, with Schistosoma mansoni and in the data set with Brugia malayi were 100%, 0% and 0%, respectively.

On to `Cc1ccc(C(=O)Nc2nnc(Cc3cccs3)o2)cc1C`, for which the IC50 is greater than 9.4 µg/mL in the data set on Leishmania infantum; 3.01 µg/mL (≈ 9.61 µM) in the data set on Trypanosoma cruzi; 0.383 µg/mL (≈ 1.22 µM) in data set [1]; greater than 9.4 µg/mL with Plasmodium falciparum K1; greater than 9.4 µg/mL in data set [2]. The “% Inhibition” value stood at 0% in the data set on Onchocerca ochengi, 25% with Schistosoma mansoni and 50% in the data set with Brugia malayi.

As for `COc1ccc(-c2nnc(NC(=O)c3ccn(C)n3)o2)cc1OC`, the concentration for half-maximal inhibition (IC50) is greater than 9.88 µg/mL in the data set on Leishmania infantum; greater than 9.88 µg/mL with Trypanosoma cruzi; greater than 9.88 µg/mL in data set [1]; greater than 9.88 µg/mL in the data set with Plasmodium falciparum K1; 1.41 µg/mL (≈ 4.28 µM) in data set [2]. In addition, the “% Inhibition” value was determined as 100% with Onchocerca ochengi, 25% in the data set on Schistosoma mansoni and 0% in the data set with Brugia malayi.

Consider `COc1nn(C)cc1-c1nnc(SCC(=O)N2CCC(Cc3ccccc3)CC2)n1C`, for which the IC50 is 4.28 µg/mL (≈ 9.71 µM) in the data set on Leishmania infantum; 3.01 µg/mL (≈ 6.84 µM) in the data set with Trypanosoma cruzi; 0.428 µg/mL (≈ 0.971 µM) in data set [1]; 3.65 µg/mL (≈ 8.28 µM) in the data set with Plasmodium falciparum K1; 5.88 µg/mL (≈ 13.3 µM) in data set [2]. In addition, the “% Inhibition” value is 100% in the data set on Onchocerca ochengi, 0% in the data set with Schistosoma mansoni and 0% in the data set with Brugia malayi.

For `CCSc1nc(-c2ccccc2)c(NC(C)=O)s1`, the 50% inhibitory concentration (IC50) in the data set with Leishmania infantum is 0.27 µg/mL (≈ 0.97 µM); with Trypanosoma cruzi it was greater than 8.35 µg/mL; in data set [1], greater than 8.35 µg/mL; with Plasmodium falciparum K1, greater than 8.35 µg/mL; in data set [2], greater than 8.35 µg/mL. The “% Inhibition” value in the data set with Onchocerca ochengi, with Schistosoma mansoni and in the data set with Brugia malayi was 0% each time.

As to `Cc1ccc(S(=O)(=O)N2CCC(C(=O)Nc3c(C(N)=O)oc4ccccc34)CC2)cc1`, the IC50 (with Leishmania infantum; in the data set with Trypanosoma cruzi; in data set [1]; in the data set on Plasmodium falciparum K1; in data set [2]) was greater than 13.2 µg/mL throughout. The figures for the “% Inhibition” value in the data set on Onchocerca ochengi, in the data set with Schistosoma mansoni and in the data set on Brugia malayi were 100%, 0% and 0%, respectively.

Regarding `Cc1ccc(NC(=O)CN2CCN(c3nccn3-c3ccccc3F)CC2)cc1`, the IC50 with Leishmania infantum was greater than 11.8 µg/mL; with Trypanosoma cruzi, 11.2 µg/mL (≈ 28.6 µM); in data set [1], 5.48 µg/mL (≈ 13.9 µM); with Plasmodium falciparum K1, 6.19 µg/mL (≈ 15.7 µM); in data set [2] it was greater than 11.8 µg/mL. In addition, the “% Inhibition” value in the data set with Onchocerca ochengi is recorded as 100%; in the data set with Schistosoma mansoni, 0%; with Brugia malayi it was 0%.

Take `Cc1ccc(C)c2sc(N(CCCn3ccnc3)C(=O)Cc3ccc(F)cc3)nc12`: the IC50 in the data set with Leishmania infantum was 4.46 µg/mL (≈ 10.6 µM); with Trypanosoma cruzi, 0.495 µg/mL (≈ 1.17 µM); in data set [1], 3.98 µg/mL (≈ 9.41 µM); in the data set on Plasmodium falciparum K1 it was 3.4 µg/mL (≈ 8.04 µM); in data set [2], 3.26 µg/mL (≈ 7.73 µM). Further, the “% Inhibition” value in the data set with Onchocerca ochengi is 100%; with Schistosoma mansoni, 0%; with Brugia malayi it was 0%.

`Cc1nc2scc(-c3cccc(NC(=O)NC4CCCCC4)c3)n2c(=O)c1C`: the IC50 in the data set on Leishmania infantum was greater than 11.9 µg/mL; with Trypanosoma cruzi, 3.54 µg/mL (≈ 8.93 µM); in data set [1] it was 4.05 µg/mL (≈ 10.2 µM); in the data set on Plasmodium falciparum K1, greater than 11.9 µg/mL; in data set [2] it was greater than 11.9 µg/mL. In addition, the “% Inhibition” value turned out to be 100% in the data set with Onchocerca ochengi and 0% in the data set on Brugia malayi.

Regarding `O=S(=O)(NCCNc1ccc(Nc2ccccn2)nn1)c1ccccc1C(F)(F)F`, the IC50 in the data set on Leishmania infantum is greater than 13.2 µg/mL; in the data set with Trypanosoma cruzi, greater than 13.2 µg/mL; in data set [1], 4.31 µg/mL (≈ 9.83 µM); in the data set with Plasmodium falciparum K1, 4.71 µg/mL (≈ 10.7 µM); in data set [2] it was 5.08 µg/mL (≈ 11.6 µM). In addition, the entries for the “% Inhibition” value with Onchocerca ochengi and in the data set with Brugia malayi were 100% and 25%, respectively.
